Measured values published in ChEMBL document CHEMBL2157866, “Virtual screening and computational optimization for the discovery of covalent prolyl oligopeptidase inhibitors with activity in human cells” (J Med Chem, 2012).
Calls of active or inactive are those of the source.

Columns and labels:
[1] = biological target: Dipeptidyl peptidase 4 (Homo sapiens) (UniProt P27487); experiment: Inhibition DPP4 in human HCEC cell extracts using Gly-Pro-AMC substrate at 100 uM incubated for 30 mins by fluorimetric assay
Dipeptidyl peptidase 4 (Homo sapiens), sequence (P27487 whole entry, looked up): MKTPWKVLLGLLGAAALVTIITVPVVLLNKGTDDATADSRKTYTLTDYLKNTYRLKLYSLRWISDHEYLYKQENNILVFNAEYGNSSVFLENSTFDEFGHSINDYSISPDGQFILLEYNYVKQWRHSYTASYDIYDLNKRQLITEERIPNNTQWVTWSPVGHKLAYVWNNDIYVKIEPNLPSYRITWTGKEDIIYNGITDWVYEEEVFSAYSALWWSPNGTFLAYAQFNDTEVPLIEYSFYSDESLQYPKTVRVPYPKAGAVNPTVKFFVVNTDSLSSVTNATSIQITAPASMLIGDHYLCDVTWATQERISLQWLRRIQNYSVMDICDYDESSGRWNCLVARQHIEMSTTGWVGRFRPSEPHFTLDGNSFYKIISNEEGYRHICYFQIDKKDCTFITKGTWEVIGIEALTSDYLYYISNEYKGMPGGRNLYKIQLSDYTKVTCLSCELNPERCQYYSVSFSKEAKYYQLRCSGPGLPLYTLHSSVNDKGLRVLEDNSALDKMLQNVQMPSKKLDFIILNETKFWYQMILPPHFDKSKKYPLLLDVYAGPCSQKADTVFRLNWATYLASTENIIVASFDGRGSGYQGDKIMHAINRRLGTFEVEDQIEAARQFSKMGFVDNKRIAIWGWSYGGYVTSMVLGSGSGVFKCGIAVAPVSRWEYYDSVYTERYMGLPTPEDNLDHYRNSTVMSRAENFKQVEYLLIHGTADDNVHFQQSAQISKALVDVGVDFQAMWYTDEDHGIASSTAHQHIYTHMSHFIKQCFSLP
In short: (§1)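 Cells grown to confluence in DMEM with 4.5 g/L glucose (10% FCS for HCEC, 5% FCS for glioblastoma lines), then lysed in PBS with 0.1% Triton X-100. Inhibitor (methanol stock diluted in water) preincubated 5–10 min at room temperature in duplicate wells. Gly-Pro-AMC added at 10 μM final; fluorescence increase (ex/em 360/460 nm) read for 30 min at 37 °C.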

[2] = biological target: Dipeptidyl peptidase 4 (Homo sapiens) (UniProt P27487); experiment: Inhibition DPP4 in human LNZ308 cell extracts using Gly-Pro-AMC substrate at 100 uM incubated for 30 mins by fluorimetric assay; in short: as §1
[3] = biological target: Dipeptidyl peptidase 4 (Homo sapiens) (UniProt P27487); experiment: Inhibition DPP4 in human LN18 cell extracts using Gly-Pro-AMC substrate at 100 uM incubated for 30 mins by fluorimetric assay; in short: as §1
[4] = biological target: T1, Prolyl endopeptidase (Homo sapiens) (UniProt P48147); experiment: Inhibition of POP in intact human HCEC cells using Cbz-Gly-Pro-AMC substrate at 100 uM incubated for 30 mins by fluorimetric assay; format: cell-based
T1 sequence (whole entry): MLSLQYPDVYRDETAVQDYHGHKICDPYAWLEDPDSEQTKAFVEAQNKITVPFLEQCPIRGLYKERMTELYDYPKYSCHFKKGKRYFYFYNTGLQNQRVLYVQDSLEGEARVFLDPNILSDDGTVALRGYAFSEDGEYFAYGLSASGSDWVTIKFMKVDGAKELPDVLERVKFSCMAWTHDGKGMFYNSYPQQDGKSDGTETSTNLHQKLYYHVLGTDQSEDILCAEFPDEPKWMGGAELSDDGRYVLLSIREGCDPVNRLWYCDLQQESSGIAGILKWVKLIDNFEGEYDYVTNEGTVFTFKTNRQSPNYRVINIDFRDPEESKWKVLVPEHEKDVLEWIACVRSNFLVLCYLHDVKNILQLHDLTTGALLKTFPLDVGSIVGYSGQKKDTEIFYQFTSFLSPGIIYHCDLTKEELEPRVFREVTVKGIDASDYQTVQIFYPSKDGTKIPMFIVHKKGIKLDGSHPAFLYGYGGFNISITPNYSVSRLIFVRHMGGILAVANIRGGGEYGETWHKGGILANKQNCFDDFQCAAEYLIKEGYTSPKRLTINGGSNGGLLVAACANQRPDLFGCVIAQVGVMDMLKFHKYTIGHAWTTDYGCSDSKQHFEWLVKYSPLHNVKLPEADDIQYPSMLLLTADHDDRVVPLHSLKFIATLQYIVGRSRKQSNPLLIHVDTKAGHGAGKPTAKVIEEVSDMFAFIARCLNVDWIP
In short: (§2)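 Intact confluent monolayers kept in PBS pH 7.2–7.4 without detergent, in duplicate wells. Inhibitor added 5–10 min at room temperature before Z-Gly-Pro-AMC at 10 μM final. Fluorescence increase (ex/em 360/460 nm) followed for 30 min at 37 °C. IC50 obtained by plotting residual activity against inhibitor concentration.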

[5] = biological target: T1, Prolyl endopeptidase (Homo sapiens); experiment: Inhibition of POP in intact human LN18 cells using Cbz-Gly-Pro-AMC substrate at 100 uM incubated for 30 mins by fluorimetric assay; format: cell-based; in short: as §2
[6] = biological target: Dipeptidyl peptidase 4 (Homo sapiens) (UniProt P27487); experiment: Inhibition DPP4 in human LN229 cell extracts using Gly-Pro-AMC substrate at 100 uM incubated for 30 mins by fluorimetric assay; in short: as §1
[7] = biological target: T1, Prolyl endopeptidase (Homo sapiens); experiment: Inhibition of POP in intact human LN229 cells using Cbz-Gly-Pro-AMC substrate at 100 uM incubated for 30 mins by fluorimetric assay; format: cell-based; in short: as §2
[8] = biological target: T1, Prolyl endopeptidase (Homo sapiens); experiment: Inhibition of POP in intact human LNZ308 cells using Cbz-Gly-Pro-AMC substrate at 100 uM incubated for 30 mins by fluorimetric assay; format: cell-based; in short: as §2
[9] = biological target: Prolyl endopeptidase FAP (Homo sapiens) (UniProt Q12884); experiment: Inhibition at human recombinant FAPalpha at 100 uM
Prolyl endopeptidase FAP (Homo sapiens), sequence (Q12884 whole entry): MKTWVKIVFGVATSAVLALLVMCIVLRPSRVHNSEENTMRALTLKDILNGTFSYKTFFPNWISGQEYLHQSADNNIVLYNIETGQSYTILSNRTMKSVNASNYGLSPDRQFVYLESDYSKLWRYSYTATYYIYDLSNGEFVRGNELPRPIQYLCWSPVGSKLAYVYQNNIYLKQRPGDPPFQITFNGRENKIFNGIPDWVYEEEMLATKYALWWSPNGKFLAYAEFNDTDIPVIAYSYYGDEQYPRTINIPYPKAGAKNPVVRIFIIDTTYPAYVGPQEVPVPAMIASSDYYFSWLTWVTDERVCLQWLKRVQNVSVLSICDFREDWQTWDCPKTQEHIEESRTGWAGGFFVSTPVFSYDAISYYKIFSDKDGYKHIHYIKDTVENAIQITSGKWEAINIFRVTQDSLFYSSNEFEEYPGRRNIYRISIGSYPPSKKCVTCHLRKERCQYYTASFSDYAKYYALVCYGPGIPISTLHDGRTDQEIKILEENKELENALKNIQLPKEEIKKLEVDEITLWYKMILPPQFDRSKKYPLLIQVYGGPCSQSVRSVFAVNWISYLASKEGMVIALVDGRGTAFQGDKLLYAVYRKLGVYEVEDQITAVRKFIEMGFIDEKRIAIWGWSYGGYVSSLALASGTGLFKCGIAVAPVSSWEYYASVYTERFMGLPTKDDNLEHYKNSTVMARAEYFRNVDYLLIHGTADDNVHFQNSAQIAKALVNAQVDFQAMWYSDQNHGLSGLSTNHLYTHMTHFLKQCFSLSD
In short: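 Recombinant human FAPα diluted in PBS with 1 mg/mL BSA. Setup as for cell extracts: inhibitor preincubated 5–10 min at room temperature, then Z-Gly-Pro-AMC at 10 μM final. AMC fluorescence (ex/em 360/460 nm) recorded for 30 min at 37 °C.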

[10] = biological target: T1, Prolyl endopeptidase (Homo sapiens); experiment: Inhibition of POP in human LN229 cell extracts using Cbz-Gly-Pro-AMC substrate at 100 uM incubated for 30 mins by fluorimetric assay
In short: (§3)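 Confluent monolayers (DMEM, 4.5 g/L glucose; 10% FCS for HCEC, 5% FCS for LN18/LN229/LNZ308) lysed in PBS containing 0.1% Triton X-100. Inhibitor preincubated 5–10 min at room temperature in duplicate wells. Z-Gly-Pro-AMC added at 10 μM final; fluorescence (ex/em 360/460 nm) recorded over 30 min at 37 °C. IC50 taken from residual activity plotted against decreasing inhibitor concentrations.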

[11] = biological target: T1, Prolyl endopeptidase (Homo sapiens); experiment: Inhibition of POP in human LN18 cell extracts using Cbz-Gly-Pro-AMC substrate at 100 uM incubated for 30 mins by fluorimetric assay; in short: as §3
[12] = biological target: T1, Prolyl endopeptidase (Homo sapiens); experiment: Inhibition of POP in human HCEC cell extracts using Cbz-Gly-Pro-AMC substrate at 100 uM incubated for 30 mins by fluorimetric assay; in short: as §3
[13] = biological target: T1, Prolyl endopeptidase (Homo sapiens); experiment: Inhibition of POP in human LNZ308 cell extracts using Cbz-Gly-Pro-AMC substrate at 100 uM incubated for 30 mins by fluorimetric assay; in short: as §3

Measured: inhibition

O=C(NCc1ccccc1)c1ccccc1C(=O)N1CCCC1
> 50%: [4] | [5] | [7] | [8]
inactive: [1] | [2] | [3] | [6]

N#C[C@@H]1CCCN1C(=O)c1cccc2c1C(=O)N(Cc1ccccc1)C2
28%: [9]
inactive: [1] | [2] | [3] | [6]

N#C[C@@H]1CCCN1C(=O)c1ccccc1C(=O)NCc1ccccc1
34%: [9]
inactive: [1] | [2] | [3] | [6]

O=C(NCc1ccccc1)c1ccccc1C(=O)N1CCCCC1
> 50%: [10] | [11] | [12] | [13]
not listed: [9]
inactive: all other assays above

O=C(c1cccc2c1C(=O)N(Cc1ccccc1)C2)N1CCCC1
11%: [9]
inactive: [1] | [2] | [3] | [6]
